Experimental data from ChEMBL document CHEMBL1649165, “Activity profile in vitro of micafungin against Spanish clinical isolates of common and emerging species of yeasts and molds” (2009).
*1 amine or outer side, *2 acyl side, *3 side chain or, on linkers, in order; H or OH if unused. Where a SMILES comes first, the peptide text is derived from it. Bridges are numbered along the chain shown (N, C = ends). [ ]: non-standard residue; d: D form. The star is where a group is joined. pTerphenylCO(4''-OnC5H11) = CCCCCOc1ccc(-c2ccc(-c3ccc(C(=O)*)cc3)cc2)cc1; Orn(4R-OH,5R-OH) = O=C([C@H](C[C@@H](O)[C@@H](O)N[*:3])N[*:1])[*:2]; hTyr(3S-OH,4S-OH) = N[C@H](C(=O)O)[C@H](O)[C@@H](O)c1ccc(O)cc1; Pro(3S-OH,4S-Me) = C[C@H]1CN[C@H](C(=O)O)[C@H]1O; Hyp = O=C(O)[C@@H]1C[C@@H](O)CN1

Assays:
Format in all cases: functional
Candida metapsilosis = test: Antimicrobial activity against Candida metapsilosis by broth microdilution method; conditions: Lodderomyces metapsilosis
Outline: (§1)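 Clinical isolates from human patients, tested by broth microdilution using the AFST-EUCAST reference procedure for fermentative yeasts. The MIC was read per that reference method.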

Exophiala jeanselmei = test: Antimicrobial activity against Exophiala jeanselmei by broth microdilution method
Trichoderma = test: Antimicrobial activity against Trichoderma spp. by broth microdilution method
Outline: (§2)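 Filamentous fungus clinical isolates tested by the AFST-EUCAST reference broth microdilution method for moulds. For echinocandins, the endpoint was the minimum effective concentration: the lowest drug concentration giving aberrant hyphal growth, read with an inverted microscope.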

Ustilago = test: Antimicrobial activity against Ustilago spp by broth microdilution method
Exophiala dermatitidis = test: Antimicrobial activity against Exophiala dermatitidis by broth microdilution method
Diutina rugosa = test: Antimicrobial activity against Candida rugosa by broth microdilution method; outline: as §1
Aspergillus niger = test: Antimicrobial activity against Aspergillus niger by broth microdilution method
Outline: (§3)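 Clinical mould isolates, tested by broth microdilution using the AFST-EUCAST reference method for filamentous fungi. For echinocandins, the endpoint was the minimum effective concentration: the lowest drug concentration giving aberrant hyphal growth, read with an inverted microscope.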

Aspergillus nidulans = test: Antimicrobial activity against Aspergillus nidulans by broth microdilution method; outline: as §3
Saccharomyces cerevisiae = test: Antimicrobial activity against Saccharomyces cerevisiae by broth microdilution method
Phialemonium curvatum = test: Antimicrobial activity against Phialemonium curvatum by broth microdilution method; conditions: Thyridium curvatum; outline: as §2
Scytalidium hyalinum = test: Antimicrobial activity against Scytalidium hyalinum by broth microdilution method; conditions: Neoscytalidium hyalinum; outline: as §2
Aspergillus ustus = test: Antimicrobial activity against Aspergillus ustus by broth microdilution method; outline: as §3
Alternaria alternata = test: Antimicrobial activity against Alternaria alternata by broth microdilution method; outline: as §3
Paecilomyces lilacinus = test: Antimicrobial activity against Paecilomyces lilacinus by broth microdilution method; conditions: Purpureocillium lilacinum; outline: as §2
Papiliotrema laurentii = test: Antimicrobial activity against Cryptococcus laurentii by broth microdilution method
Outline: (§4)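 Clinical isolates of nonfermentative yeasts, tested by broth microdilution following EUCAST recommendations. The only change from that method was a minor modification to improve growth.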

Aspergillus ochraceus = test: Antimicrobial activity against Aspergillus ochraceus by broth microdilution method; outline: as §3
Lewia infectoria = test: Antimicrobial activity against Alternaria infectoria by broth microdilution method; outline: as §3
Trichosporon inkin = test: Antimicrobial activity against Trichosporon inkin by broth microdilution method
Outline: (§5)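 Nonfermentative yeast clinical isolates (Rhodotorula, Trichosporon) tested by broth microdilution. The EUCAST yeast recommendations were followed strictly, with one minor modification to improve growth. MIC was read as the endpoint.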

[1] = system: Cryptococcus deneoformans; test: Antimicrobial activity against Cryptococcus neoformans var. neoformans by broth microdilution method; outline: as §4
[Candida] zeylanoides = Antimicrobial activity against Candida zeylanoides by broth microdilution method; conditions: Dujonia zeylanoides; outline: as §1
Pichia norvegensis = test: Antimicrobial activity against Candida norvegensis by broth microdilution method; outline: as §1
Trichosporon = test: Antimicrobial activity against Trichosporon spp. by broth microdilution method; outline: as §5
Fusarium verticillioides = test: Antimicrobial activity against Fusarium verticillioides by broth microdilution method; outline: as §2
Trichosporon jirovecii = test: Antimicrobial activity against Trichosporon jirovecii by broth microdilution method; conditions: Cutaneotrichosporon jirovecii; outline: as §5
[2] = system: Meyerozyma guilliermondii; test: Antimicrobial activity against Candida guilliermondii by broth microdilution method; outline: as §1
[3] = system: Scopulariopsis brevicaulis; test: Antimicrobial activity against Scopulariopsis brevicaulis by broth microdilution method; outline: as §2
Trichosporon ovoides = test: Antimicrobial activity against Trichosporon ovoides by broth microdilution method; outline: as §5
Torulaspora delbrueckii = test: Antimicrobial activity against Candida coliculosa by broth microdilution method; outline: as §1
Penicillium = test: Antimicrobial activity against Penicillium spp. by broth microdilution method; outline: as §2
Saksenaea vasiformis = test: Antimicrobial activity against Saksenaea vasiformis by broth microdilution method; outline: as §2
Aspergillus sydowii = test: Antimicrobial activity against Aspergillus sydowii by broth microdilution method; outline: as §3
Aspergillus sclerotiorum = test: Antimicrobial activity against Aspergillus sclerotiorum by broth microdilution method; outline: as §3
Aspergillus glaucus = test: Antimicrobial activity against Aspergillus glaucus by broth microdilution method; outline: as §3
Acremonium sp. = test: Antimicrobial activity against Acremonium sp.by broth microdilution method; outline: as §3
[4] = Antimicrobial activity against Rhizopus microsporus by broth microdilution method; outline: as §2
Fusarium reticulatum = test: Antimicrobial activity against Fusarium reticulatum by broth microdilution method; outline: as §2
Trichosporon dermatis = test: Antimicrobial activity against Trichosporon dermatis by broth microdilution method; conditions: Cutaneotrichosporon dermatis; outline: as §5
Trichosporon domesticum = test: Antimicrobial activity against Trichosporon mycotoxinivorans by broth microdilution method; conditions: Apiotrichum domesticum
Outline: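 Spanish human clinical isolates were tested as nonfermentative yeasts by broth microdilution. The method strictly followed the EUCAST recommendations, with a minor modification to improve growth, and the read-out was the MIC.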

Rhodotorula mucilaginosa = test: Antimicrobial activity against Rhodotorula mucilaginosa by broth microdilution method; outline: as §5
Aspergillus versicolor = test: Antimicrobial activity against Aspergillus versicolor by broth microdilution method; outline: as §3
Aspergillus fumigatus = test: Antimicrobial activity against Aspergillus fumigatus by broth microdilution method; outline: as §3
Rhizomucor = test: Antimicrobial activity against Rhizomucor spp.by broth microdilution method; outline: as §2
Fusarium oxysporum = test: Antimicrobial activity against Fusarium oxysporum by broth microdilution method; outline: as §3
Geotrichum candidum = test: Antimicrobial activity against Galactomyces geotrichum by broth microdilution method

C[C@@H]1[C@H](O)[C@@H](C)/C=C/C=C/C=C/C=C/C=C/C=C/C=C/[C@H](O[C@@H]2O[C@H](C)[C@@H](O)[C@H](N)[C@@H]2O)C[C@@H]2O[C@](O)(C[C@@H](O)C[C@@H](O)[C@H](O)CC[C@@H](O)C[C@@H](O)CC(=O)O[C@H]1C)C[C@H](O)[C@H]2C(=O)O [AMPHOTERICIN B]
4 µg/mL: MIC90 (Aspergillus nidulans) | MIC90 (Fusarium verticillioides) | MIC50 (Acremonium sp.)
> 16 µg/mL: MIC90 (Trichoderma) | MIC90 (Phialemonium curvatum) | MIC90 (Aspergillus ustus) | MIC90 (Alternaria alternata) | MIC50 (Paecilomyces lilacinus) | MIC90 (Paecilomyces lilacinus) | MIC90 (Aspergillus ochraceus) | MIC90 (Lewia infectoria) | MIC90 [3] | MIC90 (Saksenaea vasiformis) | MIC90 (Aspergillus sclerotiorum) | MIC90 (Aspergillus glaucus) | MIC90 (Acremonium sp.) | MIC90 [4] | MIC90 (Fusarium reticulatum) | MIC90 (Rhizomucor)
2 µg/mL: MIC90 [1] | MIC50 (Fusarium verticillioides) | MIC90 (Penicillium) | MIC50 (Saksenaea vasiformis) | MIC90 (Aspergillus sydowii) | MIC50 [4] | MIC90 (Aspergillus versicolor) | MIC50 (Rhizomucor) | MIC90 (Fusarium oxysporum)
1 µg/mL: MIC90 (Candida metapsilosis) | MIC90 (Exophiala jeanselmei) | MIC90 (Exophiala dermatitidis) | MIC90 (Diutina rugosa) | MIC50 (Aspergillus nidulans) | MIC90 (Scytalidium hyalinum) | MIC90 (Trichosporon inkin) | MIC90 ([Candida] zeylanoides) | MIC90 (Pichia norvegensis) | MIC90 (Torulaspora delbrueckii) | MIC50 (Aspergillus sydowii) | MIC50 (Aspergillus versicolor) | MIC50 (Fusarium oxysporum)
0.06 µg/mL: MIC50 (Lewia infectoria) | MIC50 [2]
0.12 µg/mL: MIC50 (Candida metapsilosis) | MIC50 (Diutina rugosa) | MIC50 (Saccharomyces cerevisiae) | MIC50 (Trichosporon inkin) | MIC50 [1] | MIC50 ([Candida] zeylanoides) | MIC50 (Pichia norvegensis) | MIC50 (Torulaspora delbrueckii) | MIC50 (Rhodotorula mucilaginosa)
0.25 µg/mL: MIC50 (Exophiala jeanselmei) | MIC50 (Exophiala dermatitidis) | MIC50 (Aspergillus niger) | MIC90 (Aspergillus niger) | MIC90 (Saccharomyces cerevisiae) | MIC50 (Scytalidium hyalinum) | MIC50 (Aspergillus fumigatus) | MIC50 (Geotrichum candidum)
0.5 µg/mL: MIC50 (Trichoderma) | MIC50 (Ustilago) | MIC50 (Phialemonium curvatum) | MIC50 (Aspergillus ustus) | MIC50 (Alternaria alternata) | MIC50 (Papiliotrema laurentii) | MIC50 (Aspergillus ochraceus) | MIC50 (Trichosporon) | MIC50 (Trichosporon jirovecii) | MIC90 [2] | MIC50 [3] | MIC50 (Trichosporon ovoides) | MIC50 (Penicillium) | MIC50 (Aspergillus sclerotiorum) | MIC50 (Aspergillus glaucus) | MIC50 (Fusarium reticulatum) | MIC50 (Trichosporon dermatis) | MIC50 (Trichosporon domesticum) | MIC90 (Rhodotorula mucilaginosa) | MIC90 (Aspergillus fumigatus) | MIC90 (Geotrichum candidum)
8 µg/mL: MIC90 (Ustilago) | MIC90 (Papiliotrema laurentii) | MIC90 (Trichosporon) | MIC90 (Trichosporon jirovecii) | MIC90 (Trichosporon ovoides) | MIC90 (Trichosporon dermatis) | MIC90 (Trichosporon domesticum)

CCCCCOc1ccc(-c2ccc(-c3ccc(C(=O)N[C@H]4C[C@@H](O)[C@@H](O)NC(=O)[C@@H]5[C@@H](O)[C@@H](C)CN5C(=O)[C@H]([C@@H](C)O)NC(=O)[C@H]([C@H](O)[C@@H](O)c5ccc(O)cc5)NC(=O)[C@@H]5C[C@@H](O)CN5C(=O)[C@H]([C@@H](C)O)NC4=O)cc3)cc2)cc1 [ANIDULAFUNGIN] ({pTerphenylCO(4''-OnC5H11)}-[Orn(4R-OH,5R-OH)]T[Hyp][hTyr(3S-OH,4S-OH)]T[Pro(3S-OH,4S-Me)]; lactam 1-C)
0.03 µg/mL: MIC50 (Exophiala jeanselmei) | MIC50 (Exophiala dermatitidis) | MIC50 (Aspergillus niger) | MIC90 (Aspergillus niger) | MIC50 (Aspergillus nidulans) | MIC50 (Scytalidium hyalinum) | MIC50 (Penicillium) | MIC90 (Penicillium) | MIC50 (Aspergillus sydowii) | MIC90 (Aspergillus sydowii) | MIC50 (Acremonium sp.) | MIC90 (Acremonium sp.) | MIC50 (Aspergillus versicolor) | MIC90 (Aspergillus versicolor) | MIC50 (Aspergillus fumigatus) | MIC90 (Aspergillus fumigatus)
2 µg/mL: MIC50 (Lewia infectoria)
8 µg/mL: MIC90 [2]
> 16 µg/mL: MIC50 (Trichoderma) | MIC90 (Trichoderma) | MIC50 (Ustilago) | MIC90 (Ustilago) | MIC50 (Phialemonium curvatum) | MIC90 (Phialemonium curvatum) | MIC90 (Alternaria alternata) | MIC50 (Paecilomyces lilacinus) | MIC90 (Paecilomyces lilacinus) | MIC50 (Papiliotrema laurentii) | MIC90 (Papiliotrema laurentii) | MIC90 (Lewia infectoria) | MIC50 (Trichosporon inkin) | MIC90 (Trichosporon inkin) | MIC50 [1] | MIC90 [1] | MIC50 (Trichosporon) | MIC90 (Trichosporon) | MIC50 (Fusarium verticillioides) | MIC90 (Fusarium verticillioides) | MIC50 (Trichosporon jirovecii) | MIC90 (Trichosporon jirovecii) | MIC50 [3] | MIC90 [3] | MIC50 (Trichosporon ovoides) | MIC90 (Trichosporon ovoides) | MIC50 (Saksenaea vasiformis) | MIC90 (Saksenaea vasiformis) | MIC50 [4] | MIC90 [4] | MIC50 (Fusarium reticulatum) | MIC90 (Fusarium reticulatum) | MIC50 (Trichosporon dermatis) | MIC90 (Trichosporon dermatis) | MIC50 (Trichosporon domesticum) | MIC90 (Trichosporon domesticum) | MIC50 (Rhodotorula mucilaginosa) | MIC90 (Rhodotorula mucilaginosa) | MIC50 (Rhizomucor) | MIC90 (Rhizomucor) | MIC50 (Fusarium oxysporum) | MIC90 (Fusarium oxysporum) | MIC50 (Geotrichum candidum) | MIC90 (Geotrichum candidum)
1 µg/mL: MIC50 [2]
0.25 µg/mL: MIC90 (Candida metapsilosis) | MIC90 (Diutina rugosa) | MIC90 (Aspergillus nidulans) | MIC90 (Saccharomyces cerevisiae) | MIC90 (Aspergillus ustus) | MIC90 (Aspergillus ochraceus) | MIC90 ([Candida] zeylanoides) | MIC90 (Pichia norvegensis) | MIC90 (Torulaspora delbrueckii) | MIC90 (Aspergillus sclerotiorum) | MIC90 (Aspergillus glaucus)
0.06 µg/mL: MIC50 (Candida metapsilosis) | MIC90 (Exophiala jeanselmei) | MIC90 (Exophiala dermatitidis) | MIC50 (Diutina rugosa) | MIC90 (Scytalidium hyalinum) | MIC50 (Aspergillus ustus) | MIC50 (Alternaria alternata) | MIC50 (Aspergillus ochraceus) | MIC50 ([Candida] zeylanoides) | MIC50 (Pichia norvegensis) | MIC50 (Torulaspora delbrueckii) | MIC50 (Aspergillus sclerotiorum) | MIC50 (Aspergillus glaucus)
0.12 µg/mL: MIC50 (Saccharomyces cerevisiae)
